Published values of several laboratories.
Protocols differ between the studies behind these lines.
Target: G protein-coupled receptor kinase 4 (GRK4, Homo sapiens, UniProt P32298)

C1=C/COCc2cc(ccc2OCCN2CCCC2)Nc2nccc(n2)-c2cccc(c2)COC/1  remaining binding (binding; 0.1 µM): 13%
CNS(=O)(=O)c1ccc(Nc2ncc(C(F)(F)F)c(N3CCC[C@](C)(O)C3)n2)c(C)c1  remaining binding (binding, competition with immobilised ligand; 1 µM): 100%
Cc1ccc(NC(=O)c2ccnc(C(F)(F)F)c2)cc1-c1cc(OCCO)nc(N2CCOCC2)c1  remaining binding (binding; 1 µM): 99%
CCCCC(=O)Nc1ccc(-c2ccc3ncn(CCC)c(=O)c3c2)cn1  remaining binding (binding, competition with immobilised ligand; 0.5 µM): 93%
C=CC(=O)N1CCC[C@@H](n2nc(-c3ccc(Oc4ccccc4)cc3)c3c(N)ncnc32)C1  inhibition (enzyme activity, inhibitor; 1 µM): 3%
C[C@]1(O)CCCN(c2nc(Nc3ccc(S(=O)(=O)N[C@H]4CC[C@H](CN5CCN(c6ccc(C7CCC(=O)NC7=O)cc6F)CC5)CC4)cc3F)ncc2C(F)(F)F)C1 (stereo partly drawn)  remaining binding (binding, competition with immobilised ligand; 1 µM): 87%
C=CC(=O)N1CCC([C@@H]2CCNc3c(C(N)=O)c(-c4ccc(Oc5ccccc5)cc4)nn32)CC1  inhibition (enzyme activity, inhibitor; 1 µM): 8%
CN1CCN(C(=O)c2ccc(NC(=O)Nc3ccc(N(C)c4ccnc(Nc5ccc(CS(C)(=O)=O)cc5)n4)cc3)cc2)CC1  remaining binding (binding; 1 µM): 4.5%
CC(C)S(=O)(=O)c1ccc2nccc(Nc3ccc4sc(C5CCCC5)nc4c3)c2c1  activity vs control (enzyme activity, inhibitor; 1 µM): 112%
